Measured values: ChEMBL document CHEMBL1138143, “A new class of blockers of the voltage-gated potassium channel Kv1.3 via modification of the 4- or 7-position of khellinone” (J Med Chem, 2006)

Columns and labels:
[1] = target: Potassium voltage-gated channel subfamily A member 3 (Mus musculus, UniProt P16390); assay: Effect on blockade of mouse Kv1.3 channel expressed in L929 cells; assay type: functional, cell-based
Method in brief: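 Whole-cell patch clamp on L929 cells stably expressing mouse Kv1.3, holding potential -80 mV. Bath: Ringer (160 mM NaCl, 4.5 mM KCl, 2 mM CaCl2, 1 mM MgCl2, 10 mM HEPES, pH 7.4). Pipette: 134 mM KF, 2 mM MgCl2, 10 mM HEPES, 10 mM EGTA, pH 7.2. Current elicited by 500-ms pulses to 40 mV every 45 s. Series resistance compensation of 60-80% applied above 2 nA.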

[2] = target: Potassium voltage-gated channel subfamily A member 1 (Homo sapiens, UniProt Q09470); assay: Effect on blockade of Kv1.1 channel; assay type: functional
Sequence of Potassium voltage-gated channel subfamily A member 1 (Q09470 whole entry): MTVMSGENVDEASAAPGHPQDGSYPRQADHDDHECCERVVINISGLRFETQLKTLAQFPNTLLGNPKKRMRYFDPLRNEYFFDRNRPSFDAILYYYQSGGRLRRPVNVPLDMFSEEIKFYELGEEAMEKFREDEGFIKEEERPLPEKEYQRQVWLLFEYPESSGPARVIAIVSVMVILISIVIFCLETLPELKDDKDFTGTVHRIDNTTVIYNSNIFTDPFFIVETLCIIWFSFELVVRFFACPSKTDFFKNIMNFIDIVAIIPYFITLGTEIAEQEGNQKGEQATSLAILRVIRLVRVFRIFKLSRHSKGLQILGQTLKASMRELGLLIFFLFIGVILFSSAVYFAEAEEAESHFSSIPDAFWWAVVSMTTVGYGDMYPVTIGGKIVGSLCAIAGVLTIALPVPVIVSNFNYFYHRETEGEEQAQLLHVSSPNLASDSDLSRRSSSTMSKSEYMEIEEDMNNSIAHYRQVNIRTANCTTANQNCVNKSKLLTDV
Method in brief: (§1)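 Whole-cell patch clamp with a holding potential of -80 mV on cell lines stably expressing Kv1.1, Kv1.2, Kv1.4 or Kv1.5. Recording followed previously described methods. EC50 came from a Hill equation fit to the reduction of area under the current curve.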

[3] = target: Potassium voltage-gated channel subfamily A member 4 (Homo sapiens, UniProt P22459); assay: Effect on blockade of Kv1.4 channel; assay type: functional; method in brief: as §1
Sequence of Potassium voltage-gated channel subfamily A member 4 (P22459 whole entry): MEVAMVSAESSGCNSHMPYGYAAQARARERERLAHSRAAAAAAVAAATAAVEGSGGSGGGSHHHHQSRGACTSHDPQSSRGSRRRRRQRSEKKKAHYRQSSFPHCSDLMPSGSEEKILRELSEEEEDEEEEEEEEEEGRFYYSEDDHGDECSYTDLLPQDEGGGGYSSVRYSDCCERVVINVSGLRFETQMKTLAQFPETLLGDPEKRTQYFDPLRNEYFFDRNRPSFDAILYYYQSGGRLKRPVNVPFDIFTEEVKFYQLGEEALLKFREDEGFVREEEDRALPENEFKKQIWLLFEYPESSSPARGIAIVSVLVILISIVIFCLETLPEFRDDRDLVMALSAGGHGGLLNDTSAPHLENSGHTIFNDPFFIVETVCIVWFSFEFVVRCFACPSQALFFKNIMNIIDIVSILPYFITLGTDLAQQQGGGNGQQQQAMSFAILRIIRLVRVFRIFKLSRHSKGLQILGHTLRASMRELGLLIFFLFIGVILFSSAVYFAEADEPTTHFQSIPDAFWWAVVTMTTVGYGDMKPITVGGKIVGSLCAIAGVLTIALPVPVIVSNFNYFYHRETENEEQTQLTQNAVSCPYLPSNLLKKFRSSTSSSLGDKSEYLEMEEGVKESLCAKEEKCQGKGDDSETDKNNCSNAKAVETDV

[4] = target: Potassium voltage-gated channel subfamily A member 2 (Homo sapiens, UniProt P16389); assay: Effect on blockade of Kv1.2 channel; assay type: functional; method in brief: as §1
Sequence of Potassium voltage-gated channel subfamily A member 2 (P16389 whole entry): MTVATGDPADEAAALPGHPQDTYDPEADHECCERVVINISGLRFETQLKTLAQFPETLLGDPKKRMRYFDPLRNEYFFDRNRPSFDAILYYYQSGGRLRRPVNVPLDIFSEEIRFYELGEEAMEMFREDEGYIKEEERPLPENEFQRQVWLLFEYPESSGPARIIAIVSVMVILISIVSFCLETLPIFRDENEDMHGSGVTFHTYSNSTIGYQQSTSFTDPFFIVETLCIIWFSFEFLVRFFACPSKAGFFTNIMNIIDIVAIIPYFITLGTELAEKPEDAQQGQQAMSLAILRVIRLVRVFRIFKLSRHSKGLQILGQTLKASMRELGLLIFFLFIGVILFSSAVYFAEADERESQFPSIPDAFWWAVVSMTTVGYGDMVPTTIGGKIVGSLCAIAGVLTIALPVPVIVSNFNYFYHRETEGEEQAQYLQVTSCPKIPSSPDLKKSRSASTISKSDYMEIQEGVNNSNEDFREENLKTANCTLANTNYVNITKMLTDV

[5] = target: Potassium voltage-gated channel subfamily A member 5 (Homo sapiens, UniProt P22460); assay: Effect on blockade of Kv1.5 channel; assay type: functional; method in brief: as §1
Sequence of Potassium voltage-gated channel subfamily A member 5 (P22460 whole entry): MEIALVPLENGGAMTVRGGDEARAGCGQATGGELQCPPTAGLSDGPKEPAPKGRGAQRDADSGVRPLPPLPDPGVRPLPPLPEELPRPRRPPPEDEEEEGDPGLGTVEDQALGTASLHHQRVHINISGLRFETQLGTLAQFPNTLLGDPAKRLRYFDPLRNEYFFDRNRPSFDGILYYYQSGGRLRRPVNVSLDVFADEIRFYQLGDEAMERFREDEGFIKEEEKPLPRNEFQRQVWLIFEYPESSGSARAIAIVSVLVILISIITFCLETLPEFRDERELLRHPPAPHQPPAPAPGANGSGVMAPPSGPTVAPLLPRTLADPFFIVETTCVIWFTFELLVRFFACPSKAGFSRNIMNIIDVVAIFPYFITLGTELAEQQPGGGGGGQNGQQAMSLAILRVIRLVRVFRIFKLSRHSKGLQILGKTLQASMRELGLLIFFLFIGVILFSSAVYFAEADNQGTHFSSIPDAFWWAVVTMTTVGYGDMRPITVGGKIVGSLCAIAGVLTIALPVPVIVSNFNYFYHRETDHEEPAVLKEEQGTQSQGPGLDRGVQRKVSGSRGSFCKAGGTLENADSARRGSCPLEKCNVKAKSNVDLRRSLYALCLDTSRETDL

T-cell = assay: Inhibition of anti-CD3 antibody stimulated human T cell proliferation; assay type: functional, cell-based
Method in brief: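 Human PBMCs were isolated from healthy donors by density gradient and plated at 2 × 10^5 cells/well in RPMI 1640 with 10% FCS. Cells were preincubated with compound for 30 min, then stimulated with 5 ng/mL anti-CD3 for 48 h. [3H]-thymidine (1 µCi/well) was added for the last 6 h. Done in triplicate and normalized to maximal control incorporation.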

[6] = target: Voltage-gated inwardly rectifying potassium channel KCNH2 (Homo sapiens, UniProt Q12809); assay: Effect on blockade of Kv11.1 channel; assay type: functional
Sequence of Voltage-gated inwardly rectifying potassium channel KCNH2 (Q12809 whole entry): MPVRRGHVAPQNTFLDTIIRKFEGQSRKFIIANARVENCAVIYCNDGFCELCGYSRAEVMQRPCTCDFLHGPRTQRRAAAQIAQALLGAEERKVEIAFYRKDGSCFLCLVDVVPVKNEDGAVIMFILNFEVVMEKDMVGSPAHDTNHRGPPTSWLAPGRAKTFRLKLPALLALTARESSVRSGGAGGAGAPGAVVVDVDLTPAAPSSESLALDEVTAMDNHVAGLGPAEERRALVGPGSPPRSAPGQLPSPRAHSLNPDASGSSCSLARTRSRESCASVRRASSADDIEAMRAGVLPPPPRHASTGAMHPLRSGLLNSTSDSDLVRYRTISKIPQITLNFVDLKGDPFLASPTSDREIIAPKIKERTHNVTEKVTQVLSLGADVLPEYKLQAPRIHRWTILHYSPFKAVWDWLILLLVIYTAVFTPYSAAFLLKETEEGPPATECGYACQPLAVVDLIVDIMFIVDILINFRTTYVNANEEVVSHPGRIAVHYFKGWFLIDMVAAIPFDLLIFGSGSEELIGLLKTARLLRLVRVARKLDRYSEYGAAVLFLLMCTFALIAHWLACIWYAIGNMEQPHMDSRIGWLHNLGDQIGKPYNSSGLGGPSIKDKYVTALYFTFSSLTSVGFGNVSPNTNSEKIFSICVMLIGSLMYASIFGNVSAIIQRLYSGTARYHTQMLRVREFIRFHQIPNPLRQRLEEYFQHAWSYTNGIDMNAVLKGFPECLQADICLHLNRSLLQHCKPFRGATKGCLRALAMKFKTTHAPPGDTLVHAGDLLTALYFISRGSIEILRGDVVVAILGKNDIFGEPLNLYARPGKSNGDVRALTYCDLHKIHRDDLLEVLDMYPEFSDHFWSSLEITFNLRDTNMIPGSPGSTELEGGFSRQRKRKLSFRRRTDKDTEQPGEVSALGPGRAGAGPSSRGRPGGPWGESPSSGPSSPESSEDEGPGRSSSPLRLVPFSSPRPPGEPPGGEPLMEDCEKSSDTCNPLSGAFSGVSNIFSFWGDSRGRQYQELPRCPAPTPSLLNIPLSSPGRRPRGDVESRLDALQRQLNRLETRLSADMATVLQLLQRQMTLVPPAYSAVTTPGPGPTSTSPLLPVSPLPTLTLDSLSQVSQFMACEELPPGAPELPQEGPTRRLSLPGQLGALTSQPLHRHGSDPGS

Sequence of Potassium voltage-gated channel subfamily A member 3 (P16390 whole entry): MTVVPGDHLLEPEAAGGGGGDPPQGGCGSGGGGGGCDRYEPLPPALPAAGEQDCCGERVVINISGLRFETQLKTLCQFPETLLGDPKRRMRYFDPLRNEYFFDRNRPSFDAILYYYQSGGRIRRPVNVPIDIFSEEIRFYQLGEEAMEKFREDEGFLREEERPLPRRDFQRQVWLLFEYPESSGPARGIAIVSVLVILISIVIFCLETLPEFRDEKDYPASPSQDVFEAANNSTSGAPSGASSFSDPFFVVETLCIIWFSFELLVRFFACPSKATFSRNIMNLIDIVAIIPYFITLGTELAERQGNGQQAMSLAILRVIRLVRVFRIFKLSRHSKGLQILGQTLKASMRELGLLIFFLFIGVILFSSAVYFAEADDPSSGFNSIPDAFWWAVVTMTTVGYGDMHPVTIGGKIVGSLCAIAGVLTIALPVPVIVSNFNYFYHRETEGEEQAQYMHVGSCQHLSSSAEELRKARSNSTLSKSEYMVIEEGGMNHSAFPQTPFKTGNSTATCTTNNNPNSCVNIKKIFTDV

Row | Structure (SMILES) | EC50 [1] [µM] | other results
1 | COc1c(C(C)=O)c(O)c(OCc2ccc(C(C)(C)C)cc2)c2occc12 | 5.8 | –
2 | CCOc1c(C(C)=O)c(OCCCCCCOc2c(C(C)=O)c(OCC)c3ccoc3c2OC)c(OC)c2occc12 | 0.8 | –
3 | COc1c(O)c(C(C)=O)c(OCc2ccc(C(=O)c3ccccc3)cc2)c2ccoc12 | 0.5 | –
4 | COc1c(C(C)=O)c(O)c(OCc2ccc(-c3ccccc3)cc2)c2occc12 | 1.2 | –
5 | CCCOc1c(O)c(C(C)=O)c(OC)c2ccoc12 | 8 | –
6 | COc1c(O)c(C(C)=O)c(OCc2cccc(Cl)c2)c2ccoc12 | 1.4 | –
7 | COc1c(C(C)=O)c(O)c(OCc2ccc(F)cc2)c2occc12 | 0.7 | –
8 | CCOc1c(O)c(C(C)=O)c(OC)c2ccoc12 | 10 | –
9 | COc1c(C(C)=O)c(O)c(OCc2ccc(Cl)cc2)c2occc12 | 0.42 | –
10 | COc1c(O)c(C(C)=O)c(OCc2cccc(C(=O)O)c2)c2ccoc12 | > 10 | –
11 | COc1c(O)c(C(C)=O)c(OCc2cccc([N+](=O)[O-])c2)c2ccoc12 | 1.4 | –
12 | COc1c(C(C)=O)c(O)c(OCc2cccc(OC(F)(F)F)c2)c2occc12 | 0.45 | –
13 | COc1c(O)c(C(C)=O)c(OCc2cccc(C)c2)c2ccoc12 | 1 | –
14 | COc1c(O)c(C(C)=O)c(OCc2cccc3ccccc23)c2ccoc12 | 8 | –
15 | COc1c(C(C)=O)c(O)c(OCc2ccc(C(=O)c3ccccc3)cc2)c2occc12 | 0.5 | –
16 | COc1c(C(C)=O)c(O)c(OCc2ccc(OC(F)(F)F)cc2)c2occc12 | 0.6 | –
17 | COc1c(C(C)=O)c(O)c(OCc2cccc([N+](=O)[O-])c2)c2occc12 | 0.6 | –
18 | COc1c(O)c(C(C)=O)c(OCc2ccccc2)c2ccoc12 | 2.5 | –
19 | COc1c(C(C)=O)c(O)c(OCc2cccc(Cl)c2)c2occc12 | 0.6 | –

Row | Structure (SMILES) | EC50 [1] [µM] | other results
20 | CC(=O)c1c(O)c(OCc2ccccc2)c2occc2c1OCc1ccccc1 | 1.2 | EC50 [2]: 7 µM; EC50 [3]: > 20 µM; EC50 [4]: 10 µM; EC50 [5]: 5 µM
21 | CCCCCOc1c(C(C)=O)c(O)c(OC)c2occc12 | 4 | –
22 | COc1c(C(C)=O)c(O)c(OCc2cccc(F)c2)c2occc12 | 0.75 | –
23 | COc1cccc(COc2c(C(C)=O)c(O)c(OC)c3occc23)c1 | 0.68 | –
24 | COc1c(O)c(C(C)=O)c(OCc2ccc3ccccc3c2)c2ccoc12 | 5 | –
25 | COc1c(O)c(C(C)=O)c(OCc2ccccc2F)c2ccoc12 | 1.7 | –
26 | CCOc1c(C(=O)/C=C/c2cccc(O)c2)c(O)c(OC)c2occc12 | 2.5 | –
27 | COc1c(C(C)=O)c(O)c(OCc2ccccc2C)c2occc12 | 1.9 | –
28 | COc1c(O)c(C(C)=O)c(OCc2ccc(-c3ccccc3)cc2)c2ccoc12 | 0.9 | –
29 | COc1c(C(C)=O)c(O)c(OCc2ccc(OCc3ccccc3)cc2)c2occc12 | 6.3 | –
30 | COc1c(O)c(C(C)=O)c(OCc2ccc(C(C)C)cc2)c2ccoc12 | 0.7 | –
31 | COc1c(O)c(C(C)=O)c(OCc2ccccc2C)c2ccoc12 | 2 | –
32 | COc1c(O)c(C(C)=O)c(OCc2ccc(Br)cc2)c2ccoc12 | 0.5 | –
33 | CCOc1c(C(C)=O)c(O)c(OCC)c2occc12 | 6 | –
34 | COc1c(C(C)=O)c(O)c(OCc2ccc(C(F)(F)F)cc2)c2occc12 | 0.42 | –
35 | COc1c(O)c(C(C)=O)c(OCc2ccccc2Cl)c2ccoc12 | 1.2 | –
36 | COc1c(O)c(C(C)=O)c(OCc2ccccc2-c2ccccc2)c2ccoc12 | 2 | –
37 | COc1c(C(C)=O)c(O)c(OCc2ccccc2-c2ccccc2)c2occc12 | 1.1 | –
38 | COc1c(C(C)=O)c(O)c(OCc2ccccc2F)c2occc12 | 2.5 | –

Row | Structure (SMILES) | EC50 [1] [µM] | other results
39 | COc1c(O)c(C(C)=O)c(OCc2ccc(C(C)(C)C)cc2)c2ccoc12 | 1.5 | –
40 | CCOc1c(C(C)=O)c(O)c(OC)c2occc12 | 7 | –
41 | COc1c(O)c(C(C)=O)c(OCc2ccc(C(F)(F)F)cc2)c2ccoc12 | 0.51 | –
42 | COc1c(C(C)=O)c(O)c(OCc2ccccc2)c2occc12 | 1.2 | –
43 | COc1c(O)c(C(C)=O)c(OCc2ccc(OCc3ccccc3)cc2)c2ccoc12 | 8.8 | –
44 | COc1c(O)c(C(C)=O)c(OCc2ccc(Cl)cc2)c2ccoc12 | 0.48 | EC50 [2]: 1.7 µM; EC50 [3]: 4.8 µM; EC50 [4]: 2.5 µM; EC50 (T-cell): 2.5 µM; EC50 [5]: 0.7 µM; EC50 [6]: 5 µM
45 | COc1c(O)c(C(C)=O)c(OCc2ccc(OC(F)(F)F)cc2)c2ccoc12 | 1.8 | –
46 | COc1c(C(C)=O)c(O)c(OCc2ccc3ccccc3c2)c2occc12 | 5 | –
47 | CCCCCOc1c(O)c(C(C)=O)c(OC)c2ccoc12 | 3 | –
48 | COc1c(C(C)=O)c(O)c(OCc2cccc(C)c2)c2occc12 | 1.2 | –
49 | COc1c(O)c(C(C)=O)c(OCc2cccc(F)c2)c2ccoc12 | 1.2 | –
50 | COc1ccc(COc2c(C(C)=O)c(O)c(OC)c3occc23)cc1 | 1.5 | –
51 | CCCOc1c(C(C)=O)c(O)c(OC)c2occc12 | 5 | –
52 | COc1c(C(C)=O)c(O)c(OCc2ccc(Br)cc2)c2occc12 | 0.4 | EC50 [2]: 1.2 µM; EC50 [3]: 4.3 µM; EC50 [4]: 1.4 µM; EC50 (T-cell): 2.5 µM; EC50 [5]: 0.9 µM
53 | COc1c(C(C)=O)c(O)c(OCc2ccccc2Cl)c2occc12 | 0.7 | –
54 | COc1c(C(C)=O)c(O)c(OCc2ccc(C(C)C)cc2)c2occc12 | 1 | –
55 | COc1c(O)c(C(C)=O)c(OCc2ccc(F)cc2)c2ccoc12 | 1 | –
56 | COc1c(O)c(C(C)=O)c(OCc2cccc(OC(F)(F)F)c2)c2ccoc12 | 0.55 | –
57 | COc1c(C(C)=O)c(O)c(OC)c2occc12 | 45 | –
